Laboratory results published in ChEMBL document CHEMBL5346884, “Discovery, synthesis and mechanism study of 2,3,5-substituted [1,2,4]-thiadiazoles as covalent inhibitors targeting 3C-Like protease of SARS-CoV-2” (Eur J Med Chem, 2023).

How the values were obtained:
[1] = target: T1, Replicase polyprotein 1ab (Severe acute respiratory syndrome coronavirus 2, UniProt P0DTD1); assay: Inhibition of full-length recombinant SARS-CoV-2 3CL protease expressed in Escherichia coli BL21 (DE3) cells using fluorogenic MCA-AVLQSGFR-Lys (Dnp)-Lys-NH2 substrate preincubated for 10 mins followed by substrate addition measured for 3.5 mins by FRET assay
SARS-CoV-2 = assay: Antiviral activity against SARS-CoV-2 infected in African green monkey Vero E6 cells assessed as reduction in viral replication incubated for 24 hrs by qRT-PCR analysis; format: functional, organism-based; settings: Severe acute respiratory syndrome coronavirus 2, Vero C1008, 24 h
Vero C1008 = assay: Cytotoxicity against African green monkey Vero E6 cells incubated for 24 hrs by WST-8 assay; format: toxicity, cell-based; settings: chlorocebus sabaeus, vero c1008, 24 h
How it was run: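 Vero E6 cells grown in DMEM with 10% FBS at 37 °C, 5% CO₂. Compounds tested as 2-fold dilutions, 9 concentrations, in DMEM with 2% FBS, triplicate per concentration, for 24 h. WST-8 added and absorbance read at 450 nm after 0.5–1 h. Viability expressed relative to DMSO control.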

[2] = target: T1, Replicase polyprotein 1ab; assay: Binding affinity to CM5 chip-immobilised full-length recombinant SARS-CoV-2 3CL protease expressed in Escherichia coli BL21 (DE3) cells assessed as dissociation constant by SPR analysis
How it was run: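 SPR at 25 °C in HBS-EP (10 mM HEPES pH 7.4, 150 mM NaCl, 3.0 mM EDTA, 0.05% Tween-20) with 5% DMSO. Protease immobilised at 8000–10000 RU. Compounds were run as an eight-concentration series, with 240 s association and 200 s dissociation. Surface washed with 50% DMSO each cycle.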

[3] = target: T1, Replicase polyprotein 1ab; assay: Inhibition of full-length recombinant SARS-CoV-2 3CL protease expressed in Escherichia coli BL21 (DE3) cells using fluorogenic MCA-AVLQSGFR-Lys (Dnp)-Lys-NH2 substrate preincubated for 10 mins followed by substrate addition measured immediately by FRET assay
How it was run: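 FRET assay: 50 nM protease (final) in 50 mM Tris–HCl pH 7.3, 1 mM EDTA, with serially diluted compound. Compound–enzyme preincubation was 10 min in the standard assay, and 0, 5, 10 or 20 min in the time-dependence test. Substrate added at 10 μM final. Fluorescence (ex 320/em 405 nm) read every 35 s for 3.5 min. Initial rates normalised to DMSO control.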

[4] = target: T1, Replicase polyprotein 1ab; assay: Inhibition of full-length recombinant SARS-CoV-2 3CL protease expressed in Escherichia coli BL21 (DE3) cells using fluorogenic MCA-AVLQSGFR-Lys (Dnp)-Lys-NH2 substrate preincubated for 10 mins followed by substrate addition measured after 5 mins by FRET assay
[5] = target: T1, Replicase polyprotein 1ab; assay: Inhibition of full-length recombinant SARS-CoV-2 3CL protease expressed in Escherichia coli BL21 (DE3) cells using fluorogenic MCA-AVLQSGFR-Lys (Dnp)-Lys-NH2 substrate preincubated for 10 mins followed by substrate addition measured after 10 mins by FRET assay
[6] = target: T1, Replicase polyprotein 1ab; assay: Inhibition of full-length recombinant SARS-CoV-2 3CL protease expressed in Escherichia coli BL21 (DE3) cells using fluorogenic MCA-AVLQSGFR-Lys (Dnp)-Lys-NH2 substrate preincubated for 10 mins followed by substrate addition measured after 20 mins by FRET assay
[7] = target: Replicase polyprotein 1ab (Severe acute respiratory syndrome coronavirus 2) (UniProt P0DTD1); assay: Binding affinity to full-length recombinant SARS-CoV-2 3CL protease expressed in Escherichia coli BL21 (DE3) cells assessed as Gibbs free energy change by MM-GBSA method
[8] = target: T1, Replicase polyprotein 1ab; assay: Inhibition of SARS-CoV-2 PLpro using RLRGG-AMC substrate preincubated for 30 mins followed by substrate addition measured for 5 mins by fluorescence based assay
How it was run: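 PLpro at 50 nM with serially diluted compound in 50 mM HEPES pH 7.5, 0.1 mg/mL BSA, incubated 30 min. RLRGG-AMC added to 20 μM final. Fluorescence (ex 360/em 460 nm) read every 1 min for 5 min. Rates compared with DMSO control.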

Chymotrypsin = Chymotrypsin (Homo sapiens, UniProt Q99895+P17538+P40313+Q6GPI1); assay: Inhibition of chymotrypsin (unknown origin) using N-succinyl-AAPF-AMC as substrate preincubated for 10 mins followed by substrate addition measured for 10 mins by fluorescence based assay; format: protein assay
How it was run: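 Chymotrypsin at 5 nM final with serially diluted compound in PBS pH 7.4, incubated 10 min. N-succinyl-AAPF-AMC added at 10 μM final. Fluorescence (ex 380/em 460 nm) read every 1 min for 10 min. Rates relative to DMSO.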

Cathepsin B = Cathepsin B (Homo sapiens, UniProt P07858); assay: Inhibition of human Cathepsin B using Z-RR-AMC as substrate preincubated for 30 mins followed by substrate addition measured for 10 mins by FRET assay
How it was run: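 Cathepsin B (0.25 units) with compound in 20 mM sodium acetate pH 5.5, 1 mM EDTA, 2 mM DTT, incubated 30 min at ambient temperature. Z-RR-AMC added at 1 μM final. Fluorescence (ex 340/em 440 nm) read every 1 min for 10 min. Rates relative to DMSO.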

Procathepsin L = Procathepsin L (Homo sapiens, UniProt P07711); assay: Inhibition of human Cathepsin L using Z-VVR-AMC as substrate measured for 10 mins by fluorescence based assay
Chain of Procathepsin L (P07711 whole entry): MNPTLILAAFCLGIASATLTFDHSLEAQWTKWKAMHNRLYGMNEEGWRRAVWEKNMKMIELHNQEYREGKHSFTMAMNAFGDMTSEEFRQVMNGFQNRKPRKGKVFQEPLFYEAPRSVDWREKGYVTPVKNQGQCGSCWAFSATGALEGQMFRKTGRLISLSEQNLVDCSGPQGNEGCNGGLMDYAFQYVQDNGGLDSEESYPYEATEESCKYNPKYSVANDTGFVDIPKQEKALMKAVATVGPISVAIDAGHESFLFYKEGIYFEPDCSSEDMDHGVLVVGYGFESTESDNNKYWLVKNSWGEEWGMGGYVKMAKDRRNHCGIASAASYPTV

Structure (SMILES): C/N=c1\nc(-c2ccc(OC)cc2)n(-c2cc(F)c(F)c(F)c2)s1
- IC50 [1]: 0.582 µM
- EC50 (SARS-CoV-2): 9.34 µM
- CC50 (Vero C1008): > 100 µM

Structure (SMILES): C/N=c1\nc(-c2ccccc2)n(-c2ccccc2)s1
- IC50 [1]: 0.193 µM
- Kd [2]: 0.798 µM
- IC50 [3]: 0.409 µM
- IC50 [4]: 0.302 µM
- IC50 [5]: 0.206 µM
- IC50 [6]: 0.191 µM
- deltaG [7]: -13.9 kcal/mol
- IC50 [8]: 0.655 µM
- IC50 (Chymotrypsin): > 100 µM
- IC50 (Cathepsin B): > 50 µM
- IC50 (Procathepsin L): > 100 µM

Structure (SMILES): C/N=c1\nc(-c2ccccc2)n(-c2ccc(F)cc2)s1
- IC50 [1]: 0.124 µM

Structure (SMILES): CN=C(S)N=C(Nc1ccccc1)c1ccccc1
- IC50 [1]: 40 µM
- deltaG [7]: -11.4 kcal/mol

Structure (SMILES): C/N=c1\nc(-c2ccc(F)cc2)n(-c2ccccc2)s1
- IC50 [1]: 0.118 µM
- IC50 [8]: 0.448 µM
- IC50 (Chymotrypsin): > 100 µM
- IC50 (Cathepsin B): > 50 µM
- IC50 (Procathepsin L): > 100 µM
- EC50 (SARS-CoV-2): 7.25 µM
- CC50 (Vero C1008): > 100 µM

Structure (SMILES): CCOc1ccc(-c2n/c(=N\C)sn2-c2ccc(F)cc2)cc1
- IC50 [1]: 0.462 µM
- EC50 (SARS-CoV-2): 14.8 µM
- CC50 (Vero C1008): > 100 µM

Structure (SMILES): C/N=c1\nc(-c2ccc(OC)cc2)n(-c2ccccc2)s1
- IC50 [1]: 0.165 µM

Structure (SMILES): FC1(F)CC(/N=c2\nc(-c3ccccc3)n(-c3ccccc3)s2)C1
- IC50 [1]: 0.323 µM

Structure (SMILES): C/N=c1\nc(-c2ccc(OC)cc2)n(-c2ccc(F)cc2)s1
- IC50 [1]: 0.373 µM

Structure (SMILES): c1ccc(-c2n/c(=N\C3CC3)sn2-c2ccccc2)cc1
- IC50 [1]: 0.143 µM

Structure (SMILES): C/N=c1\nc(-c2ccc(Cl)cc2)n(-c2ccccc2)s1
- IC50 [1]: 0.136 µM
